The record followed here is ChEMBL document CHEMBL3045217, “Factors affecting the synergy of thiabendazole, sodium bicarbonate, and heat to control postharvest green mold of citrus fruit” (J Agric Food Chem, 2008).

In series [1] the test system is Penicillium digitatum. As to the kind of experiment: Fungicidal activity against Penicillium digitatum infected Valenica oranges assessed as fruit weight loss at 200 mg/L treated for 1 min at 50 degC postharvest at 20 hr after fungal conidial inoculation measured after 7 days of storage at 17 degC (water Rvb = 3.23%). Type of series: functional.
Series [2] has as its system Inner fruit. The experiment in a line: Drug residues in Citrus sinensis cvs. Salustiana (Salustiana oranges) inner fruit at 600 mg/L treated for 1 min at 50 degC postharvest measured after overnight incubation at 17 degC by GC analysis. In kind it is ADME. An outline of the steps:
(§1)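 'Salustiana' oranges were washed with water and air-dried. They were dipped 1 or 3 min in TBZ 600 mg/L at 20 or 50 °C, or 1 min in TBZ 600 mg/L plus 2% SBC at 20 °C, then dried overnight at 17 °C in the dark. Surface residue was taken by water extraction and wax residue by chloroform extraction. Inner residue was measured in fruit after both extractions. Extracts were dried under N2, taken up in acetone and analysed by GC. Values are mg/kg on a whole-fruit basis.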

Series [3] concerns Penicillium digitatum. The experiment in a line: Fungicidal activity against TBZ-sensitive Penicillium digitatum infected Nova mandarins assessed as postharvest green mold incidence at 400 mg/L treated for 1 min at 40 degC at 20 hr after fungal conidial inoculation measured after 5 days of storage at 20 degC in presence of 1% SBC (water Rvb = 93.3%). In kind it is functional. An outline of the steps:
(§2)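 Fruit were surface-disinfected in 1 g/L hypochlorite for 30 s, rinsed, dried, then wounded twice equatorially (2 mm × 2 mm rod). Inoculation was a 1 min dip in P. digitatum conidia, 1 × 10^5 conidia/mL final. Fruit were held 20 h at 20 °C and 90% RH, dipped 1 min (SBC wt/vol), and air-dried. Storage was 20 °C, 90% RH. Decay incidence (% fruit with lesions) was scored at 5 d for mandarins and 7 d for oranges. Three replicates of 40 fruit were used; arcsin-transformed data were compared by LSD, p ≤ 0.05.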

Series [4] relates to Fruit. As to the kind of experiment: Drug residues in Citrus sinensis cvs. Valencia late (Valencia oranges) at 200 mg/L treated for 1 min at 50 degC postharvest measured after 20 days of storage at 17 degC by GC analysis. In kind it is ADME. Put shortly: (§3)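 'Valencia' oranges were dipped 1 min in TBZ at 600 mg/L (20 °C, ±0.5, 1 or 2% wt/vol SBC), 400 mg/L (40 °C, ±SBC) or 200 mg/L (50 °C, alone), then air-dried. They were sampled at 0, 10 and 20 days at 17 °C. Peel of five fruit was frozen, and 5 g of homogenate was extracted with ethyl acetate/hexane (1/1) plus NaCl. The extract was dried under N2, taken up in acetone and analysed by GC. Results are mg/kg on a whole-fruit basis.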

Series [5] concerns Fruit. As to the kind of experiment: Drug residues in Citrus sinensis cvs. Valencia late (Valencia oranges) at 400 mg/L treated for 1 min at 40 degC postharvest measured immediately post-drug treatment by GC analysis. In kind it is ADME. Put shortly: as §3
Series [6] relates to Fruit. As to the kind of experiment: Drug residues in Citrus sinensis cvs. Valencia late (Valencia oranges) at 400 mg/L treated for 1 min at 40 degC postharvest measured immediately post-drug treatment in presence of 0.5% SBC by GC analysis. Type of series: ADME. Put shortly: as §3
In series [7] the test system is Penicillium digitatum. The experiment in a line: Fungicidal activity against Penicillium digitatum infected Valenica oranges assessed as fruit weight loss at 600 mg/L treated for 1 min at 20 degC postharvest at 20 hr after fungal conidial inoculation measured after 21 days of storage at 17 degC (water Rvb = 7.98%). In kind it is functional.
Series [8] deals with Penicillium digitatum. As to the kind of experiment: Fungicidal activity against Penicillium digitatum infected Valenica oranges assessed as fruit weight loss at 600 mg/L treated for 1 min at 20 degC postharvest at 20 hr after fungal conidial inoculation measured after 21 days of storage at 17 degC in presence of 0.5% SBC (water Rvb = 10.79%). Type of series: functional.
In series [9] the test system is Cuticular wax. As to the kind of experiment: Drug residues in Citrus sinensis cvs. Salustiana (Salustiana oranges) cuticular wax at 600 mg/L treated for 1 min at 50 degC postharvest measured after overnight incubation at 17 degC by GC analysis. Type of series: ADME. An outline of the steps:
as §1

Series [10] relates to Penicillium digitatum. As to the kind of experiment: Fungicidal activity against Penicillium digitatum infected Valenica oranges assessed as fruit weight loss at 600 mg/L treated for 1 min at 20 degC postharvest at 20 hr after fungal conidial inoculation measured after 7 days of storage at 17 degC in presence of 1% SBC (water Rvb = 3.89%). Type of series: functional.
Series [11] relates to Penicillium digitatum. As to the kind of experiment: Fungicidal activity against Penicillium digitatum infected Valenica oranges assessed as fruit weight loss at 400 mg/L treated for 1 min at 40 degC postharvest at 20 hr after fungal conidial inoculation measured after 21 days of storage at 17 degC in presence of 1% SBC (water Rvb = 12.71%). In kind it is functional.
Series [12] relates to Fruit. As to the kind of experiment: Drug residues in Citrus sinensis cvs. Valencia late (Valencia oranges) at 400 mg/L treated for 1 min at 40 degC postharvest measured after 10 days of storage at 17 degC in presence of 1% SBC by GC analysis. In kind it is ADME. An outline of the steps: as §3
The subject of series [13] is Penicillium digitatum. As to the kind of experiment: Fungicidal activity against Penicillium digitatum infected Valenica oranges assessed as fruit weight loss at 600 mg/L treated for 1 min at 20 degC postharvest at 20 hr after fungal conidial inoculation measured after 14 days of storage at 17 degC in presence of 0.5% SBC (water Rvb = 7.44%). Type of series: functional.

For series [14], the system named is Inner fruit. The experiment in a line: Drug residues in Citrus sinensis cvs. Salustiana (Salustiana oranges) inner fruit at 600 mg/L treated for 3 min at 50 degC postharvest measured after overnight incubation at 17 degC by GC analysis. Type of series: ADME. As to conditions: 0.05 h. Put shortly:
as §1

In series [15] the test system is Penicillium digitatum. The experiment in a line: Fungicidal activity against TBZ-sensitive Penicillium digitatum infected Nova mandarins assessed as postharvest green mold incidence at 600 mg/L treated for 1 min at 20 degC at 20 hr after fungal conidial inoculation measured after 5 days of storage at 20 degC (water Rvb = 100%). Type of series: functional. An outline of the steps: as §2

Series [16] relates to Fruit. As to the kind of experiment: Total drug residues in Citrus sinensis cvs. Salustiana (Salustiana oranges) fruit at 600 mg/L treated for 3 min at 20 degC postharvest measured after overnight incubation at 17 degC by GC analysis. As to conditions: 0.05 h. In kind it is ADME. An outline of the steps: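 'Salustiana' oranges were water-washed, dried, dipped, then dried overnight at 17 °C in the dark. Unextracted fruit were used for total residues. Peel from five oranges was frozen at -18 °C. 5 g homogenized peel was extracted with 10 mL ethyl acetate/hexane (1/1) plus 2 g NaCl, shaken 30 min, then 1 mL of organic layer was dried under N2, redissolved in acetone, and run by GC without cleanup. Results are on a whole-fruit basis.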

Series [17] concerns Penicillium digitatum. As to the kind of experiment: Fungicidal activity against TBZ-sensitive Penicillium digitatum infected Nova mandarins assessed as postharvest green mold incidence at 400 mg/L treated for 1 min at 40 degC at 20 hr after fungal conidial inoculation measured after 5 days of storage at 20 degC (water Rvb = 100%). Type of series: functional. An outline of the steps:
as §2

Series [18] has as its system Fruit. As to the kind of experiment: Drug residues in Citrus sinensis cvs. Valencia late (Valencia oranges) at 400 mg/L treated for 1 min at 40 degC postharvest measured after 20 days of storage at 17 degC in presence of 0.5% SBC by GC analysis. In kind it is ADME. Put shortly:
as §3

Series [19] has as its system Penicillium digitatum. The experiment in a line: Fungicidal activity against Penicillium digitatum infected Valenica oranges assessed as fruit weight loss at 200 mg/L treated for 1 min at 50 degC postharvest at 20 hr after fungal conidial inoculation measured after 21 days of storage at 17 degC (water Rvb = 8.83%). In kind it is functional.

On to `c1ccc2[nH]c(-c3cscn3)nc2c1` [THIABENDAZOLE], for which the Activity is reported as 2.98% in [1]; 5% in series [3]; 8.85% in series [7]; 11.84% in series [8]; 4.33% in series [10]; 12.11% in series [11]. Besides, the Activity came out at 8.15% in [13], 0% in series [15], 1.7% in series [17] and 8.54% in series [19]. Also, the Drug uptake in series [2] was 0.17 mg/kg; in series [4] it was 0.38 mg/kg; in [5], 0.83 mg/kg; in series [6], 0.79 mg/kg; in [9], 0.54 mg/kg; in series [12] it was 0.7 mg/kg. Besides, the Drug uptake in series [14] came to 0.4 mg/kg; in series [16] it was 1.1 mg/kg; in [18] it was 0.79 mg/kg.
